# TAAR1 antag: human TAAR1 antagonists, primary screen, Fluo-8 calcium fluorescence, CHO RD-HGA16 cells; inhibition, % at 3 µM; AID 624466, 2012; antagonist; actives 1.5% (n = 360,000);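 active = inhibition above a per-plate cutoff, the mean inhibition of test compounds on that plate plus 3 SD, cut at about 49% in these data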;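 note: 0% = DMSO plus EC80 beta-PEA response and 100% = DMSO alone without agonist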
#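 Material: RD-HGA16 CHO cells with stable hTAAR1 and Gα16; Dosing: single nominal final test compound concentration of 3 µM; Schedule: seeding 17-24 h prior, 75-min 37 °C, 30-min RT dye loading; Detection: kinetic Fluo-8 calcium fluorescence measurement; Measure: % inhibition from peak post-agonist over basal fluorescence ratio; Benchmarks: vehicle and agonist controls.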
# OX1R antag-1: antagonists of human orexin 1 receptor (OX1R); inhibition, % at 6.6 µM; actives 1.8% (n = 330,000); Orexin/Hypocretin receptor type 1 (Homo sapiens), O43613; OX1R-expressing cells, FRET antagonist read-out; in the data active = inhibition mostly above about 38%, no sharp cut-off; inactive = mostly below about 40%;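 note: 0% = agonist challenge alone and 100% = reference antagonist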
# Target sequence (O43613 whole entry, looked up): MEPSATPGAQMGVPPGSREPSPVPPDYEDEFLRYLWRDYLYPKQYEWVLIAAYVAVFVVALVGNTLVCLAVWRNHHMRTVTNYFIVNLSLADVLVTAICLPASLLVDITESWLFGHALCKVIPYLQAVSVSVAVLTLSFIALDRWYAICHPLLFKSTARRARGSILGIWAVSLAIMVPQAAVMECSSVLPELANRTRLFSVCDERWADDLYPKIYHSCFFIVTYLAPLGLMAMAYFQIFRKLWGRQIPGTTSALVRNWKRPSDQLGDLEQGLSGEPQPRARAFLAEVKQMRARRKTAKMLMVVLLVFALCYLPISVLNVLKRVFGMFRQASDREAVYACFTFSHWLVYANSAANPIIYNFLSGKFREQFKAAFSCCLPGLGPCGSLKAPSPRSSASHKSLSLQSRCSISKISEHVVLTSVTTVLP
# OX1R antag-2: OX1R (HCRTR1) antagonists, primary screen, fluorescence, CHO/OX1R cells, Fluo-8 calcium, orexin A. Orexin/Hypocretin receptor type 1 (Homo sapiens), O43613. Fluo-8 calcium fluorescence. inhibition, % at 5 µM. actives 0.43% (n = 330,000). AID 434989, 2010;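 active = inhibition above its plate's threshold, mean inhibition of all tested compounds on the plate plus 3 SD, cut at about 37% in these data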;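 note: 0% = orexin A challenge wells and 100% = SB-334867-A antagonist wells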
# TAAR1 agonist: human TAAR1 agonists, primary screen, Fluo-8 calcium fluorescence, CHO RD-HGA16 cells; activation, % at 3 µM; vehicle wells 0%, saturating PEA agonist 100%; actives 0.99% (n = 360,000); AID 624467, 2012;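 active = activation above the mean activation of all test compounds in the run plus 3 SD, cut at about 38% in these data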
#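 Repeats: no replicates (n 1) | Material: CHO-derived RD-HGA16 cells with stable Gα16 and human TAAR1 | Technique: Kinetic Fluo-8 calcium fluorescence | Schedule: 17-24 h seeding, 75 min 37 °C dye, 30 min RT | Evaluation: % activation from peak over basal fluorescence ratio, DMSO-to-PEA scaled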
# CHO parental Ca: ATP-evoked calcium signal inhibitors, parental CHO, primary screen, counter-screen for OX1R antagonist project, cell-based, fluorescence, Fluo-8 calcium dye. parental CHO-K1, ATP-induced calcium, Fluo-8 fluorescence. actives 0.63% (n = 330,000). inhibition, % at 5.6 µM;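 active = inhibition above that plate's mean sample inhibition plus 3 SD, cut at about 26% in these data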;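 note: 0% = ATP-challenged DMSO wells and 100% = DMSO wells without ATP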
#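 Measured by: calcium-sensitive Fluo-8 fluorescence / Test system: CHO parental line / Controls: ATP-challenged DMSO wells low, unchallenged DMSO wells high / Measure: % inhibition / Compound: single nominal dose of 5.6 µM per compound / Replicates: single well per compound, no replicates / Reagent: ATP as calcium-mobilizing challenge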
# GPR7 antag: GPR7 receptor antagonists, primary screen, cell-based, fluorescence, single concentration; Neuropeptides B/W receptor type 1 (Homo sapiens), P48145; GPR7-expressing cells, fluorescence antagonist assay; inhibition, % at 4.4 µM; actives 1.1% (n = 290,000); AID 1861, 2009; in the data active = inhibition above about 16%, passing the limit was not always enough;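 note: cells stimulated with the agonist NPW; 0% = agonist with vehicle and 100% = vehicle without agonist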
# Target sequence (P48145 whole entry, looked up): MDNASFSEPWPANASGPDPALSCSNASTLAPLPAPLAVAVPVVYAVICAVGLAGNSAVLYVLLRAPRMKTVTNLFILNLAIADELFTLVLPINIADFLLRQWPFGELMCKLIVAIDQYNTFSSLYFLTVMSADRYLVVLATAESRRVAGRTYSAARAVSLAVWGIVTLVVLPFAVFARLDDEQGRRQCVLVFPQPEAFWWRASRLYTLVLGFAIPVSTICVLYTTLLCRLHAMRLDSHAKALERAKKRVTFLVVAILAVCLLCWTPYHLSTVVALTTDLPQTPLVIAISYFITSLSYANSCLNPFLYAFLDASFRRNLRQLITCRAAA
# nonsel antag count: nonselective antagonists in TAAR1 counter-screen cells, counter-screen for hTAAR1 antagonist project, cell-based, fluorescence, calcium; counterscreen cell line, antagonist mode; actives 77% (n = 2,400); shares compounds with TAAR1 antag; inhibition, % at 3 µM; in the data active = inhibition above about 22%;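 note: CHO-Ga16 host cells stimulated with ATP at an EC80 level; 0% = agonist EC80 plus vehicle and 100% = vehicle without agonist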
# TAAR1 antag conf: human TAAR1 antagonists, retest of hits, confirmation, cell-based, fluorescence | TAAR1-expressing cells, fluorescence antagonist read-out | shares compounds with TAAR1 antag | inhibition, % at 3 µM | AID 651785, 2012 | actives 40% (n = 2,400); in the data active = inhibition above about 49%;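 note: CHO-Ga16 host cells challenged with agonist PEA near its EC80; 0% = agonist at EC80 plus vehicle and 100% = vehicle with no agonist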
# Ga16 nonsel ag: calcium activation in Ga16-expressing cells, counter-screen for TAAR1 antagonist project, cell-based, fluorescence; shares compounds with TAAR1 antag; agonist counterscreen; activation, % at 3 µM; actives 18% (n = 2,400); AID 651953, 2012; in the data active = activation above about 12%;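 note: 0% = vehicle wells and 100% = saturating stimulus response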
# TAAR1 ag count: TAAR1 activation by candidate antagonists – cell-based, fluorescence, counter-screen for TAAR1 antagonist project | shares compounds with TAAR1 antag | hTAAR1 cell line, agonist mode | activation, % at 3 µM | actives 2% (n = 2,400) | AID 651955, 2012; in the data active = activation above about 37%;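 note: CHO cells stably expressing TAAR1 with calcium dye readout; 0% = DMSO vehicle and 100% = full agonist response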
# Numbers without * were called inactive; · = no result given. Hits are enriched below; roughly 4.5% of the tested compounds scored in any of these assays.
SMILES,TAAR1 antag,OX1R antag-1,OX1R antag-2,TAAR1 agonist,CHO parental Ca,GPR7 antag,nonsel antag count,TAAR1 antag conf,Ga16 nonsel ag,TAAR1 ag count
COc1ccccc1N1CCN(C(=O)CSc2ncnc3scc(-c4ccccc4)c23)CC1,55.9*,30.3,-26.1,2.6,-39.1,-0.6,21.8*,33.4,4.9,9.9
O=C(C1=C[C@@H](c2csc3ccccc23)C[C@@H](OCc2ccc(CO)cc2)O1)N1CCOCC1,56.8*,21.9,-2.1,31.7,-1.1,-6.0,26.5*,35.0,6.2,5.6
COc1ccc(NC(=O)CN(C)S(=O)(=O)c2ccc(Cl)cc2)cc1Cl,-8.4,15.4,-12.3,5.8,-10.4,-2.4,·,·,·,·
COCCNc1nc(Oc2ccc(NC(C)=O)cc2)c2sc(-c3ccccc3)cc2n1,55.1*,·,·,8.3,·,·,51.9*,50.4*,9.4,8.0
C=CCNc1cccc2c1S(=O)(=O)N[C@@H](Cc1ccccc1)CO2,-1.7,·,·,-2.1,·,·,·,·,·,·
COc1ccc(C(=O)Oc2ccc[nH]c2=O)cc1,3.5,11.1,-12.1,6.5,4.8,5.2,·,·,·,·
O=C(NCc1cccnc1)c1cc(C2CCCN(C(=O)c3cccs3)C2)on1 (stereo not drawn),-25.5,·,·,0.4,·,·,·,·,·,·
COc1ccc(/C=C2/SC(=S)N(CCC(=O)Nc3cccnc3)C2=O)cc1OC,-5.4,·,·,2.6,·,·,·,·,·,·
S=C(Nc1ccccc1)Nc1ccc(OCc2ccc(Cl)cc2Cl)cc1,-8.2,12.8,-10.4,5.7,-0.7,-7.8,·,·,·,·
CCCNC(=O)c1ccccc1NC(=O)c1ccc2c(c1)NC(=O)C(C)S2 (stereo not drawn),59.0*,43.2,-34.0,8.6,-26.9,0.1,27.4*,49.3*,7.0,14.2
O=C(O)c1ccc(/C=C2\SC(=S)N(NC(=O)c3ccccc3[N+](=O)[O-])C2=O)cc1,-18.3,·,·,0.1,·,-1.1,·,·,·,·
CCC(=O)N1CCN(c2ccc(NC(=O)COc3ccccc3[N+](=O)[O-])cc2)CC1,86.4*,20.2,-23.6,21.3,-15.8,-0.6,31.9*,57.2*,13.9*,14.5
Cc1cccc2cc(C3CC(c4cccs4)=NN3S(C)(=O)=O)c(Cl)nc12 (stereo not drawn),83.2*,23.5,-16.6,2.9,0.3,1.6,5.0,35.3,1.4,9.9
CCOC(=O)c1sc(NC(=O)c2cc(-c3ccc(C)cc3)nc3ccccc23)c(C#N)c1C,5.5,5.6,-16.8,9.6,-5.6,-12.2,·,·,·,·
CC(C)n1c(=O)c2ccccc2n1CC(=O)N1CCOCC1,-5.2,·,·,0.2,·,·,·,·,·,·
COc1ccc(C(C(=O)NCC2CCCO2)N(Cc2cccs2)C(=O)c2snc(C(N)=O)c2N)cc1OC (stereo not drawn),54.6*,16.1,-19.7,22.8,-19.2,1.6,24.9*,43.7,8.8,15.0
Cc1ccc(S(=O)(=O)N(CC(=O)N2CCCC2)C2CCCCC2)cc1,4.8,4.1,-19.9,7.7,-12.3,-18.0,·,·,·,·
COc1ccc(O)c(C(=O)CC(=O)c2ccccc2)c1,·,23.3,-21.5,·,-12.3,12.5,·,·,·,·
Oc1c(Br)cc(Br)cc1C=NCc1ccc(F)cc1,52.0*,-29.0,-7.1,5.3,-8.3,-6.6,27.2*,27.7,0.8,14.0
CN(C(=O)C=Cc1ccco1)c1ccccc1,6.4,·,·,1.6,·,·,·,·,·,·
COc1cc(Cl)ccc1OCc1cc(C(=O)N2C[C@H]3CC[C@H]2C3)no1,-7.2,11.4,-16.2,2.6,-9.4,-14.0,·,·,·,·
CC(C)CCNC(=O)C(c1ccc(O)cc1)N(Cc1cccs1)C(=O)C1COc2ccccc2O1 (stereo not drawn),56.6*,20.2,-10.6,5.1,-20.4,-8.1,26.8*,54.0*,4.1,1.3
CN(Cc1nccn1C)C(=O)c1cc(COc2ccc3ncccc3c2)on1,8.6,15.7,-8.6,4.0,3.4,-3.5,·,·,·,·
O=c1c(-c2cccs2)nc2ccccc2n1C(c1ccccn1)c1nc2ccccc2[nH]1 (stereo not drawn),-17.8,·,·,-1.2,·,·,·,·,·,·
COc1ccc(-c2nc3ccc(Br)cn3c2CC(C)(C)C)cc1OC,-16.2,·,·,0.1,·,·,·,·,·,·
SMILES,TAAR1 antag,OX1R antag-1,OX1R antag-2,TAAR1 agonist,CHO parental Ca,GPR7 antag,nonsel antag count,TAAR1 antag conf,Ga16 nonsel ag,TAAR1 ag count
O=c1c2ccccc2nc(/C=C/c2cccnc2)n1CCc1ccccc1,59.7*,13.8,-32.6,6.9,-9.9,-7.1,18.7,26.6,3.2,2.0
COc1cc(OC)c(OC)cc1CNC(=O)c1cccc(S(=O)(=O)N2CCc3ccccc3C2)c1,68.0*,·,·,12.4,·,·,46.9*,57.1*,13.7*,8.4
CCCCNc1c(-c2ccc(OC)c(SC3CCCCC3)c2)nc2cc(C)ccn12,84.3*,25.0,-18.4,9.0,10.0,·,40.1*,48.7*,4.2,10.2
Cc1ccc2[nH]c(O)c(N=NC(N)=S)c2c1,-16.5,16.1,0.5,-0.4,1.1,7.0,·,·,·,·
O=C(CSc1ncnc2c1nnn2-c1ccc(F)cc1)NCc1ccco1,63.7*,17.9,-3.8,37.2,-5.7,-4.2,14.3,9.3,5.2,-1.6
O=C(/C=C(\Nc1cccc(F)c1)c1ccccc1)c1ccccc1,13.9,·,·,0.2,·,·,·,·,·,·
CON(C)C(=O)C(C)(C)CC#CCN(CC#Cc1ccccc1)S(=O)(=O)c1ccc(C)cc1,19.8,·,·,1.2,·,·,·,·,·,·
O=C(c1cc(COc2ccc3ncccc3c2)on1)N1CCCC(O)C1 (stereo not drawn),-32.1,29.4,-7.7,5.1,-2.9,-15.0,·,·,·,·
O=C(COC(=O)c1ccccc1Nc1ccc(SC(F)F)cc1)NCc1ccco1,52.2*,18.3,-24.3,6.6,0.6,-1.6,18.1,22.5,-0.4,-2.4

# Bioassay records from PubChem.
